What was measured:
Rattus norvegicus [1] = experiment: Antiinflammatory activity in albino rat acute inflammatory model assessed as inhibition of carrageenan-induced paw edema at 200 mg/kg, po dosed 1 hr before carrageenan challenge measured after 2 hrs relative to control; assay type: functional
In short: (§1)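 Male albino rats (170–220 g), fasted at least 12 h with water available, groups of six. Oral dosing with 0.5% sodium CMC vehicle control. One hour later, 0.05 ml of 1% carrageenan was injected subplantar into the left hind paw. Paw volume was measured by digital plethysmometer at 0, 2 and 4 h. % inhibition = [1 − treated/control edema volume] × 100, n=6.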

Rattus norvegicus [2] = experiment: Antiinflammatory activity in albino rat acute inflammatory model assessed as inhibition of carrageenan-induced paw edema at 200 mg/kg, po dosed 1 hr before carrageenan challenge measured after 4 hrs relative to control; assay type: functional; in short: as §1
[3] = Acute toxicity in po dosed albino mouse assessed as maximum tolerated dose; assay type: organism-based; details: in vivo
In short: (§2)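 Albino mice of either sex (20–25 g), 12 groups of six, fasted 24 h with water available. Given oral doses rising through 10, 20, 100, 200, 1000 and 2000 mg/kg. Watched continuously for 3 h for behavioural, neurological and autonomic signs, then every 30 min for the next 3 h, then up to 24 h or until death. Guideline: OECD.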

Mus musculus [4] = experiment: Acute toxicity in albino mouse assessed as mortality up to 2000 mg/kg, po after 24 hrs; assay type: organism-based; design: dose 2000 mg/kg, route oral; details: in vivo; in short: as §2
Rattus norvegicus [5] = experiment: Gastrointestinal toxicity in starved po dosed albino rat stress model assessed as ulcer index after 7 hrs; assay type: organism-based; details: in vivo
In short: (§3)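 Albino rats of either sex, 170–250 g, six per group, starved 48 h with water ad libitum. Dosed orally as a suspension in 0.5% sodium CMC, test compounds at 200 mg/kg b.w. Killed 7 h later. Stomach opened along the greater curvature and everted. Ulcer index from lesion counts in five size classes, ranging from pinpoint to >4 mm diameter.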

Mus musculus [6] = experiment: Analgesic activity in albino mouse assessed as protection against glacial acetic acid-induced writhing response at 30 mg/kg, po pretreated 0.5 hrs before glacial acetic acid challenge measured for 15 mins; assay type: functional
In short: (§4)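 Albino mice of either sex (20–25 g). Mice were pre-screened the day before for writhing, and only responders were used. Compound was given orally as a suspension in 0.5% sodium CMC 30 min before glacial acetic acid challenge. Stretching episodes were counted for 15 min. Results are the group mean, n=6, with % protection against control.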

Mus musculus [7] = experiment: Acute toxicity in albino mouse assessed as behavioral response up to 2000 mg/kg, po after 24 hrs; assay type: organism-based; design: dose 2000 mg/kg, route oral; details: in vivo; in short: as §2
Rattus norvegicus [8] = experiment: Antipyretic activity in yeast-induced pyrexia albino rat model assessed as mean rectal temperature at 200 mg/kg, po administered 30 mins after 18 hrs of yeast challenge measured after 1 hr postdosing (Rvb=39.4 degC); assay type: functional
Rattus norvegicus [9] = experiment: Antipyretic activity in yeast-induced pyrexia albino rat model assessed as mean rectal temperature at 200 mg/kg, po administered 30 mins after 18 hrs of yeast challenge measured after 3 hrs postdosing (Rvb=38.9 degC); assay type: functional
Rattus norvegicus [10] = experiment: Antipyretic activity in yeast-induced pyrexia albino rat model assessed as mean rectal temperature at 200 mg/kg, po administered 30 mins after 18 hrs of yeast challenge measured after 4 hrs postdosing (Rvb=38.7 degC); assay type: functional
Rattus norvegicus [11] = experiment: Antiinflammatory activity in albino rat chronic arthritis model assessed as inhibition of Freund's adjuvant-induced paw edema at 200 mg/kg, po administered on day 16 to 19 post Freund's adjuvant challenge measured on day 19 relative to control; assay type: functional
In short: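 Male albino rats (150–230 g) received 0.1 ml heat-killed M. tuberculosis (Freund's complete adjuvant) into the left hind footpad on day 1. Rats with developed arthritis on day 15 were split into groups of six. Dosing was oral, days 16–19, with 1 ml 0.5% sodium CMC as control. Paw volume, body weight and secondary lesions were recorded daily. % inhibition was calculated from day 15, n=6.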

Rattus norvegicus [12] = experiment: Antipyretic activity in yeast-induced pyrexia albino rat model assessed as mean rectal temperature at 200 mg/kg, po administered 30 mins after 18 hrs of yeast challenge measured after 5 hrs postdosing (Rvb=38.2 degC); assay type: functional
Rattus norvegicus [13] = experiment: Antipyretic activity in yeast-induced pyrexia albino rat model assessed as mean rectal temperature at 200 mg/kg, po administered 30 mins after 18 hrs of yeast challenge measured after 2 hrs postdosing (Rvb=39.2 degC); assay type: functional
Mus musculus [14] = experiment: Analgesic activity in albino mouse assessed as protection against glacial acetic acid-induced writhing response at 200 mg/kg, po pretreated 0.5 hrs before glacial acetic acid challenge measured for 15 mins; assay type: functional; in short: as §4
Rattus norvegicus [15] = experiment: Gastrointestinal toxicity in starved albino rat stress model assessed as ulcer index at 200 mg/kg, po after 7 hrs; assay type: organism-based; design: dose 200 mg/kg, route oral; details: in vivo; in short: as §3
Rattus norvegicus [16] = experiment: Antipyretic activity in yeast-induced pyrexia albino rat model assessed as temperature index measured by sum of mean rectal temperature changes from 0 to 5 hrs at 200 mg/kg, po administered 30 mins after 18 hrs of yeast challenge (Rvb=39.6 degC); assay type: functional

Row | SMILES | inhibition in vivo at 200 mg/kg (Rattus norvegicus [1]) [%] | inhibition in vivo at 200 mg/kg (Rattus norvegicus [2]) [%] | MTD [3] [mg/kg] | Activity (Mus musculus [4]) | Activity (Mus musculus [7]) | other results
1 | O=c1oc2ccccc2cc1C1=NN(c2ccccc2)[C@@H](c2ccccc2)C1 | 27.2 | 32.7 | 2000 | Non-toxic | – | –
2 | CC(=O)Oc1ccccc1C(=O)O [ASPIRIN] | – | – | – | – | – | UI (Rattus norvegicus [5]): 4.33; Activity (Mus musculus [6]): 67%
3 | COc1ccc([C@H]2CC(c3cc4ccccc4oc3=O)=NN2c2ccccc2)cc1 | 24.8 | 36.2 | – | Non-toxic | Toxic | –
4 | COc1cccc([C@H]2CC(c3cc4ccccc4oc3=O)=NN2c2ccccc2)c1 | 38.3 | 61.5 | 2000 | Non-toxic | – | Activity (Rattus norvegicus [8]): 39.4 °C; Activity (Rattus norvegicus [9]): 38.6 °C; Activity (Rattus norvegicus [10]): 38.2 °C; inhibition in vivo at 200 mg/kg (Rattus norvegicus [11]): 20.9%; Activity (Rattus norvegicus [12]): 37.9 °C; Activity (Rattus norvegicus [13]): 38.8 °C; Activity (Mus musculus [14]): 35%; UI (Rattus norvegicus [15]): 2.12; Activity (Rattus norvegicus [16]): -5.1 °C
5 | O=c1oc2ccccc2cc1C1=NN(c2ccccc2)[C@@H](c2ccc(O)cc2)C1 | 28.8 | 34.6 | 2000 | Non-toxic | – | –
6 | O=c1oc2ccccc2cc1C1=NN(c2ccccc2)[C@@H](/C=C/c2ccccc2)C1 | 26.7 | 42.5 | – | Non-toxic | Toxic | –
7 | CN(C)c1ccc([C@H]2CC(c3cc4ccccc4oc3=O)=NN2c2ccccc2)cc1 | 28.4 | 40.1 | – | Non-toxic | Toxic | –

Source: ChEMBL document CHEMBL1137722, “Synthesis and pharmacological evaluation of a novel series of 5-(substituted)aryl-3-(3-coumarinyl)-1-phenyl-2-pyrazolines as novel anti-inflammatory and analgesic agents” (Eur J Med Chem, 2009)
